≈ marks a conversion by molar mass, not a printed value.
Key:
Plasmodium falciparum = experiment: Antimalarial activity against chloroquine-sensitive Plasmodium falciparum 3D7 after 72 hrs by SYBR Green assay; details: 3D7, 72 h
[1] = Selectivity index, ratio of IC50 for african green monkey (Cercopithecus aethiops) Vero cells to IC50 for Plasmodium falciparum 3D7; assay type: toxicity, cell-based; details: read-out: Ratio IC50
How it was run: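 P. falciparum 3D7 was tested by SYBR Green I fluorescence at 0.5% parasitaemia: two-fold dilutions from 500 ng/mL (seven concentrations), duplicate wells, 72 h, then lysis buffer with dye. Vero cells (1 × 10⁴/well) got MTT after 72 h with compound. Each IC₅₀ came from non-linear regression dose–response curves; selectivity index is the Vero/3D7 ratio.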

Plasmodium yoelii [2] = experiment: Antiplasmodial activity as reduced parasitaemia against chloroquine-resistant Plasmodium yoelii N67 infected Swiss mice (Mus musculus) at 50 mg/kg/day after 4 days; assay type: functional; parameters: scale not given: the % may be the effect or the level left
How it was run: (§1)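 Swiss mice inoculated on day 0 with 1×10⁶ P. yoelii N-67 parasitized RBC. Groups of five received 50 mg/kg/day intraperitoneally, once daily on days 0–3, as aqueous suspensions with a few drops of Tween 80. Parasitaemia read from thin blood smears. Percent suppression calculated from the group mean against untreated infected controls.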

Plasmodium yoelii [3] = experiment: Antiplasmodial activity as reduced parasitaemia against chloroquine-resistant Plasmodium yoelii N67 infected Swiss mice (Mus musculus) at 50 mg/kg/day intraperitoneal dose after 10 days; assay type: functional; parameters: scale not given: the % may be the effect or the level left
How it was run: as §1

Plasmodium yoelii [4] = experiment: Antiplasmodial activity as reduced parasitaemia against chloroquine-resistant Plasmodium yoelii N67 infected Swiss mice (Mus musculus) at 10 mg/kg/day peroral dose after 4 days; assay type: functional; parameters: scale not given: the % may be the effect or the level left; details: route oral
How it was run: (§2)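 Swiss mice inoculated on day 0 with 1×10⁶ P. yoelii N-67 parasitized RBC. […] Parasitaemia read from thin blood smears. Percent suppression calculated from the group mean against untreated infected controls.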

Plasmodium yoelii [5] = experiment: Antiplasmodial activity as reduced parasitaemia against chloroquine-resistant Plasmodium yoelii N67 infected Swiss mice (Mus musculus) at 10 mg/kg/day peroral dose over 10 days; assay type: functional; parameters: scale not given: the % may be the effect or the level left; details: route oral
How it was run: as §2

| SMILES | IC50 (Plasmodium falciparum) [µg/mL] | selectivity ratio [1] | Activity (Plasmodium yoelii [2]) [%] | Activity (Plasmodium yoelii [3]) [%] | Activity (Plasmodium yoelii [4]) [%] | Activity (Plasmodium yoelii [5]) [%] |
| --- | --- | --- | --- | --- | --- | --- |
| S=C(NCCNc1ccnc2cc(Cl)ccc12)Nc1ccccc1 | 0.00922 (≈ 0.0258 µM) | 997 | – | – | – | – |
| S=C(NCCNc1ccnc2cc(Cl)ccc12)Nc1ccccc1Cl | 0.0205 (≈ 0.0524 µM) | 332 | – | – | – | – |
| O=C1C(=O)N(c2ccccc2)C(=S)N1CCCNc1ccnc2cc(Cl)ccc12 | 0.151 (≈ 0.354 µM) | 65.5 | – | – | – | – |
| CCCCN1C(=O)C(=O)N(CCCNc2ccnc3cc(Cl)ccc23)C1=S | 0.0697 (≈ 0.172 µM) | 27.2 | – | – | – | – |
| CCCCN1C(=O)C(=O)N(CCNc2ccnc3cc(Cl)ccc23)C1=S | 0.0331 (≈ 0.0846 µM) | 406 | – | – | – | – |
| O=C1S/C(=N\c2ccccc2)N(CCCNc2ccnc3cc(Cl)ccc23)C1=O | 0.011 (≈ 0.026 µM) | 637 | – | – | – | – |
| S=C(NCCCNc1ccnc2cc(Cl)ccc12)Nc1ccccc1Cl | 0.0102 (≈ 0.0251 µM) | 1110 | 16.82 | – | – | – |
| CCCCNC(=S)NCCCNc1ccnc2cc(Cl)ccc12 | 0.0118 (≈ 0.0337 µM) | 600 | – | – | – | – |
| C=CCNC(=S)NCCNc1ccnc2cc(Cl)ccc12 | 0.0261 (≈ 0.0814 µM) | 668 | – | – | – | – |
| CCCCNC(=S)NCCNc1ccnc2cc(Cl)ccc12 | 0.00607 (≈ 0.018 µM) | 750 | 99.27 | 50.5 | – | – |
| CCCC/N=C1\SC(=O)C(=O)N1CCNc1ccnc2cc(Cl)ccc12 | 0.0174 (≈ 0.0446 µM) | 480 | – | – | – | – |
| C=CC/N=C1\SC(=O)C(=O)N1CCNc1ccnc2cc(Cl)ccc12 | 0.0324 (≈ 0.0865 µM) | 603 | – | – | – | – |
| C=CC/N=C1\SC(=O)C(=O)N1CCCNc1ccnc2cc(Cl)ccc12 | 0.112 (≈ 0.287 µM) | 475 | – | – | – | – |
| O=C1C(=O)N(c2ccccc2Cl)C(=S)N1CCCNc1ccnc2cc(Cl)ccc12 | 0.0397 (≈ 0.0864 µM) | 122 | – | – | – | – |
| O=C1C(=O)N(c2ccccc2)C(=S)N1CCNc1ccnc2cc(Cl)ccc12 | 0.119 (≈ 0.29 µM) | 118 | – | – | – | – |
| O=C1S/C(=N\c2ccccc2Cl)N(CCCNc2ccnc3cc(Cl)ccc23)C1=O | 0.0175 (≈ 0.0381 µM) | 434 | – | – | – | – |
| O=C1C(=O)N(c2ccccc2Cl)C(=S)N1CCNc1ccnc2cc(Cl)ccc12 | 0.199 (≈ 0.448 µM) | 3.36 | – | – | – | – |
| C=CCN1C(=O)C(=O)N(CCNc2ccnc3cc(Cl)ccc23)C1=S | 0.104 (≈ 0.278 µM) | 141 | – | – | – | – |
| CCCC/N=C1\SC(=O)C(=O)N1CCCNc1ccnc2cc(Cl)ccc12 | 0.011 (≈ 0.0272 µM) | 256 | – | – | – | – |
| S=C(NCCCNc1ccnc2cc(Cl)ccc12)Nc1ccccc1 | 0.01 (≈ 0.027 µM) | 968 | – | – | – | – |
| C=CCN1C(=O)C(=O)N(CCCNc2ccnc3cc(Cl)ccc23)C1=S | 0.0548 (≈ 0.141 µM) | 80.4 | – | – | – | – |
| O=C1S/C(=N\c2ccccc2Cl)N(CCNc2ccnc3cc(Cl)ccc23)C1=O | 0.0121 (≈ 0.0272 µM) | 543 | 5.45 | – | – | – |
| O=C1S/C(=N\c2ccccc2)N(CCNc2ccnc3cc(Cl)ccc23)C1=O | 0.0295 (≈ 0.0718 µM) | 605 | – | – | – | – |
| CCN(CC)CCCC(C)Nc1ccnc2cc(Cl)ccc12 (centres undefined) [CHLOROQUINE] | – | – | – | – | 99.05 | 73.92 |
| C=CCNC(=S)NCCCNc1ccnc2cc(Cl)ccc12 | 0.042 (≈ 0.125 µM) | 582 | – | – | – | – |
